# Rce1 inh = yeast Ras-converting enzyme inhibition; Q03530; yeast membranes, quenched prenylated peptide cleavage fluorescence; calls only; 0.27% of 290,000 active; AID 2563;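 active = fall in fluorescence gain of 50% or more versus controls, with final raw signal at or below 3038400; inconclusive = same 50% fall but final raw signal above 3038400; inactive = fall in fluorescence gain under 50%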;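 also: plate controls were neutral control wells for no effect and wells lacking membranes for full effect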
# Rin1-Abl PPI inh = inhibitors of human Rin1-Abl protein interaction | P00519+Q13671 | 0.4% of 360,000 active | inhibition, % at 7.35 µM | TR-FRET Rin1/Abl binding, biochemical; in the data active = inhibition above about 5%, passing the limit was not always enough
# GRK2 aptamer HTS = inhibitors of human GRK2 displacing RNA aptamer | P25098 | bead flow cytometry, FAM-aptamer displacement from GRK2 | inhibition of aptamer binding, % at 10 µM | 0.59% of 330,000 active | AID 488847;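 active = inhibition of aptamer binding above 40%, roughly 3 SD of noise, on plates passing a quality check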;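 also: median bead fluorescence of bound FAM aptamer so fluorescent compounds give negative values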
# Target sequence (P25098 whole entry, looked up): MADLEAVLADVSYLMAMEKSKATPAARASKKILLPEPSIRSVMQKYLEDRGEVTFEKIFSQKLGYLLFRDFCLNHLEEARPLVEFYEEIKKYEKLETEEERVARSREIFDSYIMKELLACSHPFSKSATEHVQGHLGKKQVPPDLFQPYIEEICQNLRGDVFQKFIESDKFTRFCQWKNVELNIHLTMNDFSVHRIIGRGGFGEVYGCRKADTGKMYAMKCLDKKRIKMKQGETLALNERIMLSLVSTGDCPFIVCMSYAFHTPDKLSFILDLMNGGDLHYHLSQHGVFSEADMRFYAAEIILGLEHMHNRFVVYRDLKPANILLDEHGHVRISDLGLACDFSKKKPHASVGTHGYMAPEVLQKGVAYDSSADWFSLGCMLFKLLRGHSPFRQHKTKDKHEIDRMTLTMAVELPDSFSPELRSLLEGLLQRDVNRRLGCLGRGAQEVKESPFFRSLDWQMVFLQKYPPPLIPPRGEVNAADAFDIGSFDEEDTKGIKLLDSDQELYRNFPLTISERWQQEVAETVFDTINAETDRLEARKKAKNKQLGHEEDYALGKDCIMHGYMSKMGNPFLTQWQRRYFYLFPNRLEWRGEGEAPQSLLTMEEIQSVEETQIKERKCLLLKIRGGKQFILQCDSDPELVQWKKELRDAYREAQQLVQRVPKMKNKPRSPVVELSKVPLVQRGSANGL
# T cell HTS = T cell immune modulation candidate; 2C CD8+ T cell-vesicle binding, flow cytometry; hits give low values; response (vesicle binding), % at 7 µM; 0.068% of 330,000 active; AID 2052;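 active = response, share of CD8 T cells binding vesicles, and their 90th percentile fluorescence all below set limits, cut at about 80% in these data, passing the limit was not always enough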;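 also: values below 100% mean blocked vesicle binding to the CD8+ T cells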
#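 incubation = binding step 1.5 h, 37 °C, antibody labelling 20 min, ice | test system = 2C mouse CD8+ T cells | read-out basis = percent CD8+ FL2 mean versus row control | controls = Peptide-free naked vesicles (low) and QL9 vesicles with 0.7% DMSO vehicle (high) | detection = flow cytometry of vesicle-bound cells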
# Myeloid diff 2 = myeloid differentiation induction. calls only at 10 µM. ER-HoxA9 myeloid progenitors, lysozyme-GFP differentiation, flow cytometry. 1% of 360,000 active;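 active = normalized GFP-positive differentiation at or above the plate's own cutoff, the solvent-only control mean plus 3 SD; inconclusive = no clear call, values can overlap the other calls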;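 also: cells exposed to compound for four days before flow analysis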
# SKN-1 inh = blocks SKN-1 activity in C. elegans. 0.49% of 360,000 active. inhibition, % at 21.8 µM. C. elegans VP596 Pgst-4::GFP/RFP ratio, acrylamide-induced, 24 h. AID 624304;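 active = interference check ratio from 0.5 to 1.5 plus GFP to RFP signal ratio inhibition reaching or exceeding a fixed threshold, cut at about 30% in these data, passing the limit was not always enough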
# The depositor's hits bear a star; i = inactive; ? = inconclusive; / = no result given; + = active, no number. Compounds with a hit are over-represented: about 2.6% of the library has one in this group of screens.
SMILES,Rce1 inh,Rin1-Abl PPI inh,GRK2 aptamer HTS,T cell HTS,Myeloid diff 2,SKN-1 inh
CCN(C(=O)COC(=O)CCn1c(C)csc1=O)c1c(N)n(Cc2ccccc2)c(=O)[nH]c1=O,/,2,4,249,i,8
Cc1cc(Nc2cccc(F)c2)nc(NCc2ccccc2)n1,i,-2,1,254,+,7
COc1cc2c(C#N)c(N3CCc4ccccc4C3)nc(N)c2c(N)n1,i,4,4,267,+,7
COC(=O)C1C2CC3c4[nH]c5cc(OC)ccc5c4CCN3CC2CC(OC(=O)CC(C)=O)C1OC (centres undefined),/,-2,/,/,i,47*
COC(=O)CSc1nnc(C)n1-c1ccc(C)cc1,i,2,3,249,+,-16
Nc1ccc(-n2cnc3cc([N+](=O)[O-])ccc32)cc1,i,0,1,231,+,2
COc1cccc(CNC(=O)Cc2ccc(NC3=NC4CS(=O)(=O)CC4S3)cc2)c1 (centres undefined),i,1,3,705,i,1
CC(=O)O[C@H]1[C@@H](O)[C@H](O)[C@H](Oc2c(O)c(C)c3c4c2[C@@H](C)CC[C@@H]4[C@@H](C)C[C@@H]3C=C(C)C)O[C@H]1C,/,0,/,/,i,40*
O=S(=O)(c1ccccc1)c1nnn2c1nc(NC1CCN(Cc3ccccc3)CC1)c1cc(Cl)ccc12,i,-6,0,447,?,10
Cc1ccc(-c2cc(-c3ccc(F)cc3)c(C#N)c(N)n2)o1,i,3,0,332,+,-3
c1ccc(N=Nc2ccc3cccccc2-3)cc1,i,-4,2,i,i,45*
COc1cc2c(cc1OC)C(C)N(C(C)=O)CC2 (centres undefined),i,0,0,890,i,10
O=[N+]([O-])c1ccc(NN=Cc2cccc([N+](=O)[O-])c2)cc1,/,-3,/,/,i,38*
CC(C)(C)c1ccc(C2=NC(=O)C(CC(=O)O)S2)cc1 (centres undefined),i,3,1,466,+,1
CCC/C(C#Cc1ccc(N(C)C)cc1)=C1/c2ccccc2C(=O)N1c1ccccc1,/,-2,0,471,+,4
COc1ccccc1C(=O)Nc1ccc2ccccc2c1,i,-2,0,407,i,48*
CCOc1ccc(C(=O)COC(=O)c2cc(=O)[nH]c3ccccc23)cc1,i,3,1,200,i,6
CCC(C)[C@H](NC(=O)NC1CCCc2ccccc21)C(=O)O (some centres undefined),i,-1,0,495,+,-5
CC1=C(C(=O)c2ccccc2)C(c2cn(-c3ccccc3)nc2-c2ccc(Cl)cc2)NC(=S)N1 (centres undefined),i,-5,3,/,i,38*
CCOc1ccc(S(=O)(=O)N2CCOCC2)cc1NC(=O)CSCC(=O)Nc1cccc(C)c1,i,1,0,0.0*,i,-7
CC(=O)Nc1ccc(S(=O)(=O)Nc2nc3ccccc3nc2Sc2nncn2C)cc1,i,1,0,328,i,1
O=C1CCC(C(=O)N2CCC(CO)(Cc3ccc(Cl)cc3)CC2)=NN1,i,1,1,173,i,-13
Cc1nc([N+](=O)[O-])c(C(=O)OCc2ccccc2C#N)n1C,i,1,9,i,/,-7
O=C(Nc1ccc(SC(F)F)cc1)c1ccccc1F,i,0,2,325,i,41*
COc1cc(/C=C/c2sc3ccccc3[n+]2CCCS(=O)(=O)[O-])ccc1O,i,-19,1,618,i,66
SMILES,Rce1 inh,Rin1-Abl PPI inh,GRK2 aptamer HTS,T cell HTS,Myeloid diff 2,SKN-1 inh
Cc1ccc(S(=O)(=O)N2C[C@H]3C(=O)C[C@@H](c4ccccc4)N(S(=O)(=O)c4ccc(C)cc4)[C@H]3C[C@H]2c2cccc(Cl)c2)cc1,/,-1,/,/,+,-13
CC(C)C[C@H]1CNC(=S)N1C[C@H]1CCCN1C[C@H](Cc1ccccc1)N1C[C@H](Cc2ccc(O)cc2)N(CC2CCCCCC2)C1=S,/,7,/,/,+,-4
O=C(/C=C/c1ccc(Br)o1)NCCCN1CCOCC1,i,1,0,522,i,-3
O=C(Nc1nc2c(s1)CCCC2)C1COc2ccccc2O1 (centres undefined),i,0,6,38*,i,7
Cc1cccc(NC(=O)CNC(=O)c2cccc(-n3cccc3)c2)c1C,i,1,50*,544,i,-6
O=C(COC(=O)c1cc(-c2cccc3ccccc23)nc2ccccc12)NC1CCS(=O)(=O)C1 (centres undefined),i,-28,4,219,i,44
O=C1c2c(O)cccc2Cc2cccc(O)c21,/,2,3,236,i,26
CCN(CC)C(=O)CN1C(=O)c2cccc3cccc1c23,i,-3,5,157,i,3
